The values below come from PubChem BioAssay.

The structures appear in SMILES notation. Inconclusive results are not listed. Active and inactive are the calls of the source.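 How the source made its calls, unless noted: active means viability increase at or above a cutoff of the median across tested compounds plus 3 SD (cut at about 8.5% in these data, passing the limit was not always enough); inconclusive means some gains above the cutoff, reason not given; inactive means the rest.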

Test [1] in a line: OD615 S. cerevisiae growth inhibition, permissive medium, pilot counter-assay, permissive growth control for S. cerevisiae lifespan shortening project (AID 705;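 active means growth inhibition above 25% in both replicates, a cutoff set 3 SD above the mean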). The conditions noted are these: OD615, 24 h, at 10 µM, stronger effect = higher value. The gist of the method: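 System: Engineered DeaD yeast | Buffer or medium: SC raffinose/galactose permissive medium | Incubation: Cells pre-grown 4 h, then 24 h compound exposure, 30 °C humidified | Measured by: Absorbance (optical density) at 615 nm | Read-out: Reduction in yeast growth (OD615)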

A short description of test [2]: Restrictive medium S. cerevisiae growth inhibition, OD615, pilot screen of yeast lifespan reduction project, restrictive growth control (AID 706;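 active means growth inhibition above a set limit, 3 SD over mean compound inhibition, in both replicates, cut at about 43% in these data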;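 further: modified DeaD lifespan yeast strain shifted to restrictive glucose medium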). The conditions noted are these: OD615, 48 h, at 10 µM, stronger effect = higher value. The gist of the method:
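Material: modified S. cerevisiae; Medium: glucose-based CSMM-D restrictive medium; Compound dosing: one concentration, 10 µM final, 0.25% DMSO; Incubation: 48 h compound exposure at 30 °C; Measured by: OD615.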

The nature of test [3]: viability gain of MRP-1-high H69AR cells under doxorubicin, pilot screen, MRP-1 activator project, CellTiter-Glo, duplicate (AID 807).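 Further: compound pretreatment 18-22 h then 72 h combined with doxorubicin; 0% = doxorubicin alone and 100% = vehicle without doxorubicin.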 The conditions noted are these: H69AR viability with doxorubicin, CellTiter-Glo luminescence; at 10 µM; stronger effect = higher value. In general terms: Cellular ATP, detected with luciferase, serves as a proxy for viable cell number.
Test [4] is described as follows: growth suppression of beta-catenin knockout HCT116, pilot screen, human colon tumor cells (AID 823;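 active means cell viability at or below a set limit in both duplicate runs, the limit being the all-compound median minus 4 SD, cut at about 23% in these data, passing the limit was not always enough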;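 further: 0% = wells killed by 20 µM Hyamine and 100% = untreated DMSO cell wells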). The conditions noted are these: CellTiter-Glo, 60 h, at 10 µM, stronger effect = lower value.
Test [5] in a line: growth suppression of PTEN-deleted HCT116, pilot screen, cell-based, HCT116 clonal line, CellTiter-Glo (AID 824;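 active means viability at or below 27.92% in each of two runs, the all-compound median minus 4 SD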;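 further: 0% = 20 µM Hyamine control and 100% = vehicle cell control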). The conditions noted are these: 60 h, at 10 µM, stronger effect = lower value.
A short description of test [6]: inhibitors of the yeast RAM network, pilot screen, dse1pr::URA3 reporter, 5-FOA selection (AID 869;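 active means inhibition over a set limit, the all-compound mean plus 3 SD, in both replicate runs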;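 further: 0% = DMSO wells with no growth and 100% = 10 µM 1-NA-PP1 with full growth; RAM network block rescues cells from 5-FOA so hits raise OD615 growth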). Conditions: S. cerevisiae dse1pr::URA3 5-FOA growth, OD615, 2 d; at 10 µM; stronger effect = higher value; strain carries analog-sensitive mutant Cbk1 kinase.
Test [7] is described as follows: RAM signaling pathway blockade in yeast – S. cerevisiae, Pdr1DBD-CYC8 efflux-inhibited sensitized strain, primary screen (AID 1298;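 active means RAM network inhibition above 8.4% in each of two replicates, 3 SD over the compound average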;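 further: 0% = DMSO untreated cells without growth and 100% = 10 µM 1-NA-PP1 full growth; higher means more yeast growth rescued from 5-FOA killing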). The conditions noted are these: S. cerevisiae cbk1-as DSE1-URA3 strain, 5-FOA growth OD615, 2 d; at 50 µM; stronger effect = higher value.

Usually viability stands for a read-out of living cells in per cent, often relative to untreated cells. Broadly, the inhibition is the relative decrease from the control value, in per cent.

`COc1ccc(C2C(C(=O)NCc3cccnc3)c3ccccc3C(=O)N2C)cc1OC` (centres undefined): the figures for the growth inhibition in test [1] and in test [2] were -16.2% (inactive) and -13.9% (inactive), respectively. In test [3], the viability increase is -0.88% (inactive). Also, the viability is 101% (inactive) in test [4] and 96.6% (inactive) in test [5]. Also, the inhibition in test [6] was 1.71% (inactive). In addition, the RAM network inhibition in test [7] is -0.99% (inactive).
In the case of `COc1ccccc1CNC(=O)COC(=O)c1ccc(NC(N)=O)cc1`, the results for the growth inhibition in test [1] and in test [2] were -12.7% (inactive) and -13.7% (inactive), respectively. Besides, the viability increase in test [3] was -0.98% (inactive). Moreover, the values for the viability in test [4] and in test [5] were 96.5% (inactive) and 97.9% (inactive), respectively. For the same compound, in test [6], the inhibition was 0.56% (inactive). Besides, in test [7], the RAM network inhibition was 5.2% (inactive).
For the compound `Fc1ccc(-c2nnc(-c3ccc(Cl)cc3Cl)o2)cc1`, the growth inhibition in test [1] was -6.69% (inactive); in test [2], -11.2% (inactive). In test [3], the viability increase is -5.12% (inactive). Moreover, the viability in test [4] was 70.6% (inactive); in test [5], 64.2% (inactive). In addition, in test [6], the inhibition was 3.06% (inactive). In addition, the RAM network inhibition in test [7] was 3.99% (inactive).
In the case of `O=C(NC1CCCC1)C1c2ccccc2C(=O)N1CCCN1CCOCC1` (centres undefined), the figures for the growth inhibition in test [1] and in test [2] were -2.13% (inactive) and -1.37% (inactive), respectively. Further, in test [3], the viability increase is -1.72% (inactive). Also, the viability in test [4] was 97.2% (inactive); in test [5], 98.4% (inactive). In addition, the inhibition in test [6] was 1.2% (inactive). The RAM network inhibition in test [7] is 1.51% (inactive).
With `O=C(Cc1cc(=O)[nH]c(=O)[nH]1)NCC1CCCO1` (centres undefined), the growth inhibition was 7.33% (inactive) in test [1] and -1.15% (inactive) in test [2]. Moreover, in test [3], the viability increase is 0.94% (inactive). Also, the viability was 106% (inactive) in test [4] and 104% (inactive) in test [5]. Moreover, the inhibition in test [6] is 0.945% (inactive). In test [7], the RAM network inhibition was 2.29% (inactive).
For the compound `Cc1ccc(F)c(NC=C2C(=O)OC(C)(C)OC2=O)c1`, the values for the growth inhibition in test [1] and in test [2] were -10.2% (inactive) and -7.67% (inactive), respectively. Further, the viability increase in test [3] is 0.97% (inactive). Besides, the figures for the viability in test [4] and in test [5] were 87.9% (inactive) and 92.8% (inactive), respectively. Further, the inhibition in test [6] was 2.53% (inactive). Besides, the RAM network inhibition in test [7] was 2.44% (inactive).
`Cc1ccc2nc(-c3ccccc3)cc(C(=O)O)c2c1`: the growth inhibition in test [1] is -9.89% (inactive); in test [2] it was 8.96% (inactive). Moreover, the viability increase in test [3] was -2.12% (inactive). The viability was 95.3% (inactive) in test [4] and 87.8% (inactive) in test [5]. The inhibition in test [6] is 1.46% (inactive). In test [7], the RAM network inhibition is 3.9% (inactive).
Take `COc1ccc(OCC(=O)N2CCN(C(=O)c3ccccc3)CC2)cc1`: the growth inhibition in test [1] is -15.8% (inactive); in test [2], -9.8% (inactive). Besides, the viability increase in test [3] is 1.19% (inactive). The viability in test [4] was 91.1% (inactive); in test [5] it was 87.2% (inactive). Moreover, the inhibition in test [6] is 1.66% (inactive). Besides, in test [7], the RAM network inhibition was 0.47% (inactive).
As to `CCn1c(CCC(=O)Nc2cc(F)ccc2C)nc2cc(S(=O)(=O)N(C)C)ccc21`, the growth inhibition is -6.57% (inactive) in test [1] and -1.81% (inactive) in test [2]. For the same compound, the viability increase in test [3] is -0.38% (inactive). The viability in test [4] was 99.5% (inactive); in test [5] it was 97.1% (inactive). Further, the inhibition in test [6] is 2.07% (inactive). In test [7], the RAM network inhibition is 6.18% (inactive).
`Cc1ccc(S(=O)(=O)CCc2nc3ccccc3n2CCC#N)cc1`: the figures for the growth inhibition in test [1] and in test [2] were 4.59% (inactive) and 0.82% (inactive), respectively. The viability increase in test [3] is -7.34% (inactive). The viability is 23.5% (active) in test [4] and 18.7% (active) in test [5]. For the same compound, in test [6], the inhibition is 0.995% (inactive). For the same compound, the RAM network inhibition in test [7] was 0.01% (inactive).
For `Brc1cccc(-c2nnc(SCc3ccon3)n2-c2ccccc2)c1`, the figures for the growth inhibition in test [1] and in test [2] were -5.09% (inactive) and 3.47% (inactive), respectively. Further, in test [3], the viability increase is -5.94% (inactive). Besides, the viability in test [4] was 92.3% (inactive); in test [5], 78.7% (inactive). Besides, the inhibition in test [6] was 1.46% (inactive). The RAM network inhibition in test [7] was 0.07% (inactive).
With `Cc1nc2ccc(NC(=O)c3ccc(Cl)s3)cc2s1`, the values for the growth inhibition in test [1] and in test [2] were -7.99% (inactive) and -7.74% (inactive), respectively. In addition, the viability increase in test [3] was -3.83% (inactive). Besides, the figures for the viability in test [4] and in test [5] were 106% (inactive) and 97.1% (inactive), respectively. In addition, the inhibition in test [6] was 1.84% (inactive). In test [7], the RAM network inhibition was 4.46% (inactive).
With `CC(=O)SCCC(=O)N1C(C)CCCC1C(=O)O` (centres undefined), the results for the growth inhibition in test [1] and in test [2] were -1.05% (inactive) and -7.75% (inactive), respectively. For the same compound, the viability increase in test [3] was -0.97% (inactive). Further, the viability in test [4] is 95.9% (inactive); in test [5] it was 102% (inactive). Besides, in test [6], the inhibition was 0.62% (inactive). For the same compound, in test [7], the RAM network inhibition is 5.78% (inactive).
On to `CCCC(=O)NC(C)c1nc2ccccc2n1C(C)C` (centres undefined), for which the figures for the growth inhibition in test [1] and in test [2] were -10.7% (inactive) and -16.6% (inactive), respectively. In test [3], the viability increase is 0.47% (inactive). Further, the viability in test [4] is 97.5% (inactive); in test [5], 91.2% (inactive). Further, in test [6], the inhibition was 0.475% (inactive). For the same compound, the RAM network inhibition in test [7] was 2.52% (inactive).
In the case of `CCOC(=O)N1CCN(C(=O)COc2ccc(Br)cc2)CC1`, the growth inhibition is -16.4% (inactive) in test [1] and 11.8% (inactive) in test [2]. Besides, the viability increase in test [3] was 1.9% (inactive). For the same compound, the results for the viability in test [4] and in test [5] were 100% (inactive) and 90.6% (inactive), respectively. For the same compound, the inhibition in test [6] was 1.12% (inactive). For the same compound, the RAM network inhibition in test [7] is 6.68% (inactive).
In the case of `O=C(COc1ccc(Cl)cc1)Nc1nnc(-c2ccc3c(c2)CCCC3)o1`, the growth inhibition in test [1] is -12.6% (inactive); in test [2] it was -12.9% (inactive). In addition, in test [3], the viability increase was -1.94% (inactive). The values for the viability in test [4] and in test [5] were 101% (inactive) and 96.5% (inactive), respectively. For the same compound, in test [6], the inhibition is 3.45% (inactive). For the same compound, in test [7], the RAM network inhibition is 1.21% (inactive).
Consider `O=C(O)CC(CNS(=O)(=O)c1ccccc1)c1ccccc1` (centres undefined), for which the growth inhibition in test [1] is -1.83% (inactive); in test [2] it was 1.5% (inactive). Also, in test [3], the viability increase was 0.76% (inactive). In addition, the viability in test [4] is 100% (inactive); in test [5], 98.6% (inactive). Besides, in test [6], the inhibition was 1.54% (inactive). Besides, the RAM network inhibition in test [7] is -0.36% (inactive).
